Source: ChEMBL document CHEMBL1649517, “Effect of MexXY overexpression on ceftobiprole susceptibility in Pseudomonas aeruginosa” (2009)
In brackets after ≈: the same amount, converted by molar mass.

Legend:
[1] = tested on: Pseudomonas aeruginosa; assay: Antimicrobial activity against Pseudomonas aeruginosa isolate OC17355 harboring plasmid JAK16 expressing mexXY gene by broth microdilution method; format: functional
Summary of the method: (§1)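 CLSI broth microdilution MIC on P. aeruginosa transformants. Plasmids (control vector pJAK16, pMexXY or cloned mexZ repressor; 200 ng) were electroporated into fresh electrocompetent cells, and transformants were selected on Mueller-Hinton plates with chloramphenicol 200 or 400 μg/ml. Cultures were kept in chloramphenicol 200 μg/ml to maintain the plasmid, with 1 mM IPTG to induce the cloned gene.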

[2] = tested on: Pseudomonas aeruginosa; assay: Antimicrobial activity against Pseudomonas aeruginosa isolate OC17349 by broth microdilution method; format: functional
Summary of the method: (§2)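 Clinical P. aeruginosa isolates, baseline and posttreatment, collected in ceftobiprole phase III clinical trials. MICs were measured by CLSI broth microdilution.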

[3] = tested on: Pseudomonas aeruginosa; assay: Antimicrobial activity against Pseudomonas aeruginosa isolate OC17355 by broth microdilution method; format: functional; summary of the method: as §2
[4] = tested on: Pseudomonas aeruginosa; assay: Antimicrobial activity against Pseudomonas aeruginosa isolate OC14552 by broth microdilution method; format: functional; summary of the method: as §2
[5] = tested on: Pseudomonas aeruginosa; assay: Antimicrobial activity against Pseudomonas aeruginosa isolate OC17355 harboring plasmid MexZ expressing mexXY gene by broth microdilution method; format: functional; summary of the method: as §1
[6] = tested on: Pseudomonas aeruginosa; assay: Antimicrobial activity against Pseudomonas aeruginosa isolate OC16830 harboring plasmid MexZ expressing mexXY gene by broth microdilution method
[7] = tested on: Pseudomonas aeruginosa; assay: Antimicrobial activity against Pseudomonas aeruginosa isolate OC14812 by broth microdilution method; format: functional; summary of the method: as §2
[8] = tested on: Pseudomonas aeruginosa; assay: Antimicrobial activity against Pseudomonas aeruginosa PAO1 harboring plasmid MexZ expressing mexXY gene by broth microdilution method; format: functional; summary of the method: as §1
[9] = tested on: Pseudomonas aeruginosa; assay: Antimicrobial activity against Pseudomonas aeruginosa isolate OC14812 harboring plasmid JAK16 expressing mexXY gene by broth microdilution method; format: functional; summary of the method: as §1
[10] = tested on: Pseudomonas aeruginosa; assay: Antimicrobial activity against Pseudomonas aeruginosa isolate OC16827 harboring plasmid MexZ expressing mexXY gene by broth microdilution method
[11] = tested on: Pseudomonas aeruginosa; assay: Antimicrobial activity against Pseudomonas aeruginosa PAO1 harboring plasmid MexXY expressing mexXY gene by broth microdilution method; format: functional; summary of the method: as §1
[12] = tested on: Pseudomonas aeruginosa; assay: Antimicrobial activity against Pseudomonas aeruginosa isolate OC16827 harboring plasmid MexXY expressing mexXY gene by broth microdilution method; format: functional; summary of the method: as §1
[13] = tested on: Pseudomonas aeruginosa; assay: Antimicrobial activity against Pseudomonas aeruginosa isolate OC16827 by broth microdilution method; format: functional; summary of the method: as §2
[14] = tested on: Pseudomonas aeruginosa; assay: Antimicrobial activity against Pseudomonas aeruginosa isolate OC14551 by broth microdilution method; format: functional; summary of the method: as §2
[15] = tested on: Pseudomonas aeruginosa; assay: Antimicrobial activity against Pseudomonas aeruginosa isolate OC16830 harboring plasmid JAK16 expressing mexXY gene by broth microdilution method; format: functional; summary of the method: as §1
[16] = tested on: Pseudomonas aeruginosa; assay: Antimicrobial activity against Pseudomonas aeruginosa PAO1 harboring plasmid JAK16 expressing mexXY gene by broth microdilution method; format: functional; summary of the method: as §1
[17] = tested on: Pseudomonas aeruginosa; assay: Antimicrobial activity against Pseudomonas aeruginosa isolate OC16827 harboring plasmid JAK16 expressing mexXY gene by broth microdilution method; format: functional; summary of the method: as §1
[18] = tested on: Pseudomonas aeruginosa; assay: Antimicrobial activity against Pseudomonas aeruginosa isolate OC14805 by broth microdilution method; format: functional; summary of the method: as §2
[19] = tested on: Pseudomonas aeruginosa; assay: Antimicrobial activity against Pseudomonas aeruginosa isolate OC16830 by broth microdilution method; format: functional; summary of the method: as §2
[20] = tested on: Pseudomonas aeruginosa; assay: Antimicrobial activity against Pseudomonas aeruginosa isolate OC14812 harboring plasmid MexZ expressing mexXY gene by broth microdilution method; format: functional; summary of the method: as §1
[21] = tested on: Pseudomonas aeruginosa; assay: Antimicrobial activity against Pseudomonas aeruginosa isolate OC14551 harboring plasmid JAK16 expressing mexXY gene by broth microdilution method; format: functional; summary of the method: as §1
[22] = tested on: Pseudomonas aeruginosa; assay: Antimicrobial activity against Pseudomonas aeruginosa isolate OC14551 harboring plasmid MexZ expressing mexXY gene by broth microdilution method; format: functional; summary of the method: as §1

SMILES: O=C(O)c1cn(C2CC2)c2cc(N3CCNCC3)c(F)cc2c1=O [CIPROFLOXACIN]
- MIC [1]: 4 µg/mL (≈ 12.1 µM)
- MIC [2]: 4 µg/mL (≈ 12.1 µM)
- MIC [3]: 4 µg/mL (≈ 12.1 µM)
- MIC [4]: 0.12 µg/mL (≈ 0.362 µM)
- MIC [5]: 1 µg/mL (≈ 3.02 µM)
- MIC [6]: 0.12 µg/mL (≈ 0.362 µM)
- MIC [7]: 1 µg/mL (≈ 3.02 µM)
- MIC [8]: 0.12 µg/mL (≈ 0.362 µM)
- MIC [9]: 1 µg/mL (≈ 3.02 µM)
- MIC [10]: 0.12 µg/mL (≈ 0.362 µM)
- MIC [11]: 1 µg/mL (≈ 3.02 µM)

SMILES: CO/N=C(\C(=O)N[C@@H]1C(=O)N2C(C(=O)[O-])=C(C[N+]3(C)CCCC3)CS[C@H]12)c1csc(N)n1
- MIC [12]: 8 µg/mL (≈ 16.6 µM)
- MIC [1]: 8 µg/mL (≈ 16.6 µM)
- MIC [2]: 4 µg/mL (≈ 8.32 µM)
- MIC [3]: 8 µg/mL (≈ 16.6 µM)
- MIC [13]: 2 µg/mL (≈ 4.16 µM)
- MIC [14]: 8 µg/mL (≈ 16.6 µM)
- MIC [15]: 8 µg/mL (≈ 16.6 µM)
- MIC [16]: 2 µg/mL (≈ 4.16 µM)
- MIC [17]: 2 µg/mL (≈ 4.16 µM)
- MIC [4]: 4 µg/mL (≈ 8.32 µM)
- MIC [5]: 2 µg/mL (≈ 4.16 µM)
- MIC [18]: 2 µg/mL (≈ 4.16 µM)
- MIC [6]: 4 µg/mL (≈ 8.32 µM)
- MIC [7]: 8 µg/mL (≈ 16.6 µM)
- MIC [19]: 8 µg/mL (≈ 16.6 µM)
- MIC [8]: 1 µg/mL (≈ 2.08 µM)
- MIC [20]: 2 µg/mL (≈ 4.16 µM)
- MIC [9]: 8 µg/mL (≈ 16.6 µM)
- MIC [10]: 2 µg/mL (≈ 4.16 µM)
- MIC [21]: 16 µg/mL (≈ 33.3 µM)
- MIC [11]: 8 µg/mL (≈ 16.6 µM)
- MIC [22]: 4 µg/mL (≈ 8.32 µM)
